Only some compounds are listed: those with a hit (about 6.6% of all), similar ones and a draw of the others.
PostGolgi yeast: growth inhibition of a yeast mutant, post-Golgi transport screen; inhibition, % at 10 µM; 98,000 compounds, 0.9% hits; post-Golgi transport phenotypic cell assay;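 also: yeast cells grown in 1536-well plates; yeast grown about 18 h at 30C before absorbance read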
PostGolgi ctrl: inhibits growth of the yeast control strain. efflux-deficient yeast background strain, growth absorbance A615, 16 h. inhibition, % at 10 µM. 98,000 compounds, 5% hits. AID 738
Ecoli tolC: blocks growth of E. coli BW25113 tolC mutant; OD615; growth inhibition, % at 10 µM (by protocol); 65,000 compounds, 2.2% hits; AID 573;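 active = growth inhibition at or above a cutoff equal to the mean over every tested compound plus 3 SD, cut at about 60% in these data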;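 also: growth measured after 20 h incubation at 37 °C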
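test system = E. coli BW25113 ΔtolC::kan bacteria | medium = LB with kanamycin 50 µg/mL | signal = OD at 615 nm | schedule = 37 °C, 20 h exposure | evaluation = % inhibition of E. coli growth | compound dosing = one dose of 10 µM final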
HER2 expr 66K: inhibitors of human Her2 kinase expression; P04626; SKBR-3 HER2 protein level, AlphaScreen, 18-24 h; active compounds read low; HER2 level % of control, % at 10 µM; 65,000 compounds, 0.69% hits;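 active = HER2 level under 5% of the carrier-only control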;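 also: 100% = DMSO carrier and 0% = 500 nM PU-H71 HSP90 inhibitor; lower value means stronger loss of Her2 protein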
Ecoli WT expand: blocks growth of wild type E. coli BW25113; AID 710; 98,000 compounds, 0.15% hits; OD600 absorbance; growth inhibition, % at 100 µM;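 active = growth inhibition above about 50% at one test dose, limit read from the data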;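 also: growth measured after 20 h incubation at 37 °C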
The depositor's hits bear a star; . = not tested or not shown. Rule as the data show it, unless noted: active = inhibition above about 30%; inactive = the rest.

SMILES | PostGolgi yeast | PostGolgi ctrl | Ecoli tolC | HER2 expr 66K | Ecoli WT expand
O=C(Nc1cnc2sccn2c1=O)c1ccc(Cl)cc1Cl | -3 | 32* | . | . | 2
CC(=O)OCC(=O)NCc1ccc2c(c1)OCO2 | -6 | 30* | -5 | 102 | 10
Cc1oc2cc(O)ccc2c(=O)c1Oc1ccc2ccccc2c1 | 0 | 19 | . | . | 2
COc1ccc(Cl)cc1NC(=O)CSc1nnc(Cc2cccn2C)n1-c1ccc(F)cc1 | 4 | 32* | 16 | 73 | -2
O=C(Nc1nc2n(n1)C(c1ccc(Cl)cc1)CC(c1ccc(Cl)cc1)N2)c1ccco1 (configuration not stated) | -2 | 14 | 61* | 74 | -6
CC1Cc2ccccc2N1C(=O)CSc1ccccc1 (configuration not stated) | -2 | 10 | . | . | 3
COc1cc2c(cc1NC(=O)CN(C)Cc1nc3ccccc3c(=O)[nH]1)oc1ccccc12 | -6 | 59* | 1 | 92 | -1
CC1CN(c2nc3c(c(=O)[nH]c(=O)n3C)n2Cc2ccccc2F)CC(C)O1 (configuration not stated) | 4 | 1 | 17 | . | 1
COc1ccc(CNC(=O)C(C)NC(=O)c2cc3ccccc3o2)cc1 (configuration not stated) | 5 | 6 | -14 | 67 | 0
CCCCOc1ccc2ccccc2c1C=O | -4 | 6 | . | . | 12
COc1ccccc1NC(=O)c1ccc(Cl)c(S(=O)(=O)N2CCOCC2)c1 | -4 | -4 | 4 | 116 | 2
C=CCn1c(SCc2c(Cl)cccc2Cl)nnc1-c1cccnc1 | -5 | 6 | . | . | -2
Cc1ccccc1Cn1nc(C)c(NC(=O)c2sc3ccccc3c2Cl)c1C | 2 | 33* | . | . | -7
COC(=O)[C@H](CC(C)C)NC(=O)NC1CCCCC1C (some centres not stated) | -1 | -1 | . | . | 3
CCCSc1nsc(NC(=O)C(c2ccccc2)c2ccccc2)n1 | 16 | 35* | . | . | -5
CC(C)(C)NC(=O)c1ccc2c(c1)N(CC(=O)N1CCN(c3ccccc3F)CC1)C(=O)C(C)(C)O2 | -7 | -5 | -6 | 89 | -9
Cc1ccc(S(=O)(=O)/N=C(\N)Nc2nc(C)c3cc(C)c(C)cc3n2)cc1 | -7 | 40* | . | . | -14
N/C(=N\OC(=O)c1ccc(Cl)cc1)c1cccnc1 | -3 | 10 | . | . | 9
Cc1nc2ccc(S(=O)(=O)NC(C(=O)NCc3ccco3)C(C)C)cc2s1 (configuration not stated) | 5 | 1 | -7 | 90 | -5
CCn1cc(C(=O)NCc2cccnc2)c(=O)c2cc(F)c(N3CCN(C(=O)c4ccco4)CC3)cc21 | 6 | 0 | . | . | 97*
CCOC(=O)N1CCN(C(=O)c2cn(CCOC)c(=O)c3c2c2ccccc2n3C)CC1 | 27 | 12 | -12 | 86 | 9
COc1ccc(NC(=O)CC2C(=O)N(c3cccc(OC)c3)C(=O)N2CCC(C)C)cc1 (configuration not stated) | 6 | 5 | . | . | -15
CCOc1cc(CNC(C)(C)CO)cc(Br)c1OCc1ccc(Cl)cc1Cl | 13 | 91* | . | . | 27
Cc1ccccc1OCCCN1C(=O)C(=O)c2cccc(C)c21 | -3 | -3 | 100* | 89 | 4
Cc1ccc(-c2csc3ncnc(SCC(=O)c4ccc5c(c4)OCCO5)c23)cc1 | 4 | 2 | . | . | -15
SMILES | PostGolgi yeast | PostGolgi ctrl | Ecoli tolC | HER2 expr 66K | Ecoli WT expand
COc1ccc(C)cc1NC(=O)CSc1nnc(COc2ccc(Cl)cc2)n1Cc1ccco1 | -3 | 40* | 5 | 52 | -3
Cc1cccc(-c2noc(CN(C(=O)CCc3ccccc3)C(C)C)n2)c1 | -3 | 28 | 76* | 101 | 0
Cc1ccc(NC(=O)c2ccc(CSc3nnc(C)s3)cc2)cc1 | -7 | -3 | . | . | -3
CN(C)S(=O)(=O)Oc1ccsc1C(=O)Nc1cccc(Cl)c1Cl | -10 | 32* | . | . | -12
COc1cccc(-c2nn(C)c3sc(C(=O)NCc4ccc5c(c4)OCO5)cc23)c1 | -9 | 30* | 20 | 130 | -7
Cc1ccc(/C=C/C2=NN(Cc3ccc(Cl)c(Cl)c3)C(=O)CC2)cc1 | -1 | 44* | . | . | -5
CCc1oc(C(=O)O)cc1COC | -21 | 33* | -28 | 115 | 2
COc1ccc(C(=O)CSc2nnc(-c3cc4ccccc4cc3O)n2Cc2ccco2)cc1 | -14 | 56* | 28 | 48 | -21
CCn1c(SCC(=O)N2CCCc3ccccc32)nc2cccnc21 | 9 | 0 | 7 | 118 | 8
COC(=O)[C@@H](NC(=O)NC(C)CCc1ccccc1)C(C)C (some centres not stated) | -8 | 4 | 11 | 85 | 1
CC1Cc2ccccc2N1C(=O)CSc1nnc(CNc2ccccc2)o1 (configuration not stated) | 0 | 37* | -15 | 77 | 0
CC(=O)c1cccc(NC(=O)Nc2ccc3c(c2)N(C)C(=O)CS3)c1 | -11 | 20 | 11 | 58 | 24
Cc1csc2ncc(C(=O)Nc3ccon3)c(=O)n12 | 2 | 41* | -37 | 83 | 1
CC1=C(C(=O)NCCCOC(C)C)C2(CCC(C)CC2)OC1=O (configuration not stated) | -11 | 6 | -1 | 106 | 0
CN1CCN(c2nc(-c3ccco3)cc(C(F)(F)F)n2)CC1 | 9 | 1 | . | . | 14
CNC(=O)C1CC(=O)N(Cc2ccc3c(c2)OCO3)C(=Nc2ccc(OC)cc2)S1 (configuration not stated) | -5 | 4 | -11 | 102 | -6
CCCCCn1c(N2CCC(Cc3ccccc3)CC2)nc2c1c(=O)[nH]c(=O)n2C | . | . | 71* | 47 | .
O=C(NCc1ccco1)c1nc2c(nnn2Cc2cccc(Cl)c2)c(=O)[nH]1 | -10 | 3 | . | . | 7
O=C(CN1C(=O)CCC1=O)Nc1nc(-c2ccccn2)cs1 | 3 | 10 | -12 | 84 | -2
CN(C)CCNC(=O)c1ccc2c(c1)N(Cc1ccc(F)cc1)CCS2 | 0 | 2 | 15 | 91 | 0
COc1ccc(C2=Nn3c(nnc3-c3ccco3)SC2)cc1 | 21 | 45* | . | . | -8
O=C(CSc1ncccc1-c1nc2ccccc2[nH]1)NCc1ccco1 | 34* | 13 | 0 | 93 | 0
Cc1cccc(CS(=O)(=O)Cc2ccc(C(=O)NCCCN3CCCC3)o2)c1 | 33* | -9 | . | . | -4
Cc1ccc(-c2nnc(N3CCCCC3)c3ccccc23)cc1S(=O)(=O)NCC1CCCO1 (configuration not stated) | 0 | 13 | . | . | -6
CCCCOCCCNC(=O)CN1C(=O)c2ccccc2C1=O | 5 | -3 | -6 | -21* | 3
SMILES | PostGolgi yeast | PostGolgi ctrl | Ecoli tolC | HER2 expr 66K | Ecoli WT expand
O=C(O)C1CCC(=O)N1Cc1ccccc1Cl (configuration not stated) | 0 | 30* | -16 | 105 | 5
CC(C)c1ccc(S(=O)(=O)N2CCN(C(=O)c3cccc(F)c3)CC2)cc1 | 6 | 1 | 6 | 96 | -3
O=c1c2sc3nc(N4CCOCC4)c4c(c3c2nnn1Cc1ccccc1)CCCC4 | -1 | 32* | . | . | -17
CCCCNC(=O)c1sc(=S)n(-c2ccccc2OC)c1N | -4 | 1 | . | . | 4
CCOc1cccc(NC(=O)C2CC(=O)N(C)C(=Nc3ccccc3)S2)c1 (configuration not stated) | 6 | 16 | 57 | 74 | -4
Cn1c(CSc2nc3ccccc3s2)nc2ccccc21 | -3 | 16 | 72* | 88 | -7
O=C1NC2(Nc3ccccc31)C(=O)Nc1ccccc12 (configuration not stated) | 44* | 14 | -3 | 99 | -6
S=c1[nH]nc(C2CCCCC2)n1/N=C/c1ccc(Br)s1 | 1 | -7 | . | . | -8

Assay outcomes from PubChem BioAssay.
